13 compounds from ChEMBL document CHEMBL1143239, “The synthesis of bivalent 2beta-carbomethoxy-3beta-(3,4-dichlorophenyl)-8-heterobicyclo[3.2.1]octanes as probes for proximal binding sites on the dopamine and serotonin transporters” (Bioorg Med Chem, 2008) can be followed below.

For assay [1], the target named is Sodium-dependent dopamine transporter (Homo sapiens, UniProt Q01959). As to the kind of experiment: Displacement of [3H]WIN-35428 from human DAT expressed in transfected cell membrane. The format is cell membranes. The method, boiled down:
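Membranes from transfected cells stably expressing hDAT, labelled with [3H]WIN35,428 at 4 nM final, with serial drug dilutions made from DMSO stocks. Buffer Tris.HCl 50 mM, pH 7.4, NaCl 100 mM. Incubated 1 h at 22 °C. Filtered over 0.1% PEI-presoaked GF/B filters and counted. Nonspecific binding defined with 100 μM (-)-cocaine. IC50 reported as mean ± SEM of ≥3 experiments, each in triplicate.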
For orientation: Displacement assays read how much labelled ligand stays bound in the presence of the test substance.

The target of assay [2] is Sodium-dependent serotonin transporter (Homo sapiens, UniProt P31645). As to the kind of experiment: Displacement of [3H]-citalopram from human SERT expressed in HEK293 cell membrane. In kind it is cell membranes. Summed up: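 Competition binding on membranes of HEK-293 cells stably expressing SERT cDNA. [3H]citalopram fixed at 1 nM final, with a range of drug concentrations. Buffer Tris.HCl 50 mM, pH 7.4, NaCl 100 mM. Incubation 2 h at 0–4 °C, started by adding membranes. Rapid filtration through PEI-soaked GF/B filters, then scintillation counting. Nonspecific binding defined with 10 μM fluoxetine. IC50 reported as mean ± SEM of ≥3 experiments, each in triplicate.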
Sequence of Sodium-dependent serotonin transporter (P31645 whole entry): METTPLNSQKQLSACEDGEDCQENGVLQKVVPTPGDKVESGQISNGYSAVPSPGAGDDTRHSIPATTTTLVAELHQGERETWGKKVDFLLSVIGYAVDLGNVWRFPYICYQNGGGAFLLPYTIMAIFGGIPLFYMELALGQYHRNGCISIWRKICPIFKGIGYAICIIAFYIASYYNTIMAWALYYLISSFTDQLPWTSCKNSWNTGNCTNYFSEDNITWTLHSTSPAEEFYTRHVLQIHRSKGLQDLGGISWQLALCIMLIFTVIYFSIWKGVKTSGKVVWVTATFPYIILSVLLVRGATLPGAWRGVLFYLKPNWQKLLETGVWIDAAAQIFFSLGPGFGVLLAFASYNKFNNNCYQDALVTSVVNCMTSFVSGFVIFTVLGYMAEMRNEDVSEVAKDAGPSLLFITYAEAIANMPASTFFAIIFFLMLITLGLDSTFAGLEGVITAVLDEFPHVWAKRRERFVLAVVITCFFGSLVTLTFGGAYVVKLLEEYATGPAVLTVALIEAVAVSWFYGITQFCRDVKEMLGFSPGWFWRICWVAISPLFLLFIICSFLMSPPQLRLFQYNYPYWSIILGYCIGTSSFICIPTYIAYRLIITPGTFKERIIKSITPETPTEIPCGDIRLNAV

Sequence of Sodium-dependent dopamine transporter (Q01959 whole entry): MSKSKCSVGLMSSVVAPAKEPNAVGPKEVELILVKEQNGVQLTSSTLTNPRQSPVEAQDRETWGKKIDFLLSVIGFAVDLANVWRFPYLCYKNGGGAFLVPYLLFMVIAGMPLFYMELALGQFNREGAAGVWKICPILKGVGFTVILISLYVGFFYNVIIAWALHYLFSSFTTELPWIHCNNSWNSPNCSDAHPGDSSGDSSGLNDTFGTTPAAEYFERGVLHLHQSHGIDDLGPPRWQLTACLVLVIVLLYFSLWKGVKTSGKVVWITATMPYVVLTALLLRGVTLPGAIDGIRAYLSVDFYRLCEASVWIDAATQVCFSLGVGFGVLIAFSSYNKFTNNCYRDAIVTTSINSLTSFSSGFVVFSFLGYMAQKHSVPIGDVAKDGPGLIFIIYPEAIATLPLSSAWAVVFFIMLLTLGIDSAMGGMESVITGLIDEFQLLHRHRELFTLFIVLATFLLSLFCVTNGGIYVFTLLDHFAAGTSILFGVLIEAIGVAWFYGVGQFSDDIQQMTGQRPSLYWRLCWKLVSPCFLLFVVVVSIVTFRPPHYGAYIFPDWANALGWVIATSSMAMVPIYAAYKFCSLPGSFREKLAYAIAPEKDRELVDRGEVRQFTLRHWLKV

Broadly, the IC50 is the concentration that inhibits the measured activity by half. For `COC(=O)[C@@H]1C2CCC(C[C@@H]1c1ccc(Cl)c(Cl)c1)S2` (stereo not given in full), the IC50 in assay [1] turned out to be 2 nM; in assay [2] it was 3 nM.
Turning to `CCCCCCC(=O)OC[C@H]1[C@@H](c2ccc(Cl)c(Cl)c2)CC2CC[C@H]1N2C`, the IC50 came out at 8 nM in assay [1] and 53 nM in assay [2].
Regarding `CN1C2CCC1[C@@H](COC(=O)CCC(=O)OC[C@@H]1C3CCC(C[C@@H]1c1ccc(Cl)c(Cl)c1)N3C)[C@@H](c1ccc(Cl)c(Cl)c1)C2`, the values for the IC50 in assay [1] and in assay [2] were 12 nM and 106 nM, respectively.
As for `CN1C2CCC1[C@@H](COC(=O)CCCCC(=O)OC[C@@H]1C3CCC(C[C@@H]1c1ccc(Cl)c(Cl)c1)N3C)[C@@H](c1ccc(Cl)c(Cl)c1)C2`, the figures for the IC50 in assay [1] and in assay [2] were 28 nM and 56 nM, respectively.
In the case of `CN1C2CC[C@@H]1[C@@H](COC(=O)CCC(=O)OC[C@@H]1C3CCC(C[C@@H]1c1ccc(Cl)c(Cl)c1)S3)[C@@H](c1ccc(Cl)c(Cl)c1)C2`, the concentration for half-maximal inhibition (IC50) in assay [1] turned out to be 55 nM; in assay [2], 593 nM.
As to `CN1C2CCC1[C@@H](COC(=O)CCCCCCCCC(=O)OC[C@@H]1C3CCC(C[C@@H]1c1ccc(Cl)c(Cl)c1)N3C)[C@@H](c1ccc(Cl)c(Cl)c1)C2`, the IC50 in assay [1] is 31 nM; in assay [2] it was 17 nM.
As to `O=C(CCC(=O)OC[C@@H]1C2CCC(C[C@@H]1c1ccc(Cl)c(Cl)c1)S2)OC[C@@H]1C2CCC(C[C@@H]1c1ccc(Cl)c(Cl)c1)S2`, the IC50 in assay [1] came out at 1540 nM; in assay [2], 2200 nM.
The corresponding values for `COC(=O)[C@@H]1C2CCC(C[C@@H]1c1ccc(Cl)c(Cl)c1)O2` (stereo not given in full) are 3.3 nM and 4.7 nM.
For `CN1C2CCC1[C@@H](COC(=O)CCCCCCC(=O)OC[C@@H]1C3CCC(C[C@@H]1c1ccc(Cl)c(Cl)c1)N3C)[C@@H](c1ccc(Cl)c(Cl)c1)C2` the same measures were 11 nM and 31 nM.
As for `CN1C2CC[C@@H]1[C@@H](COC(=O)CCC(=O)OC[C@H]1[C@@H](c3ccc(Cl)c(Cl)c3)CC3CC[C@H]1O3)[C@@H](c1ccc(Cl)c(Cl)c1)C2`, the IC50 in assay [1] was found to be 67 nM; in assay [2] it was 405 nM.
In the case of `CN1C2CCC1[C@@H](COC(=O)CCCCCCCCCCC(=O)OC[C@@H]1C3CCC(C[C@@H]1c1ccc(Cl)c(Cl)c1)N3C)[C@@H](c1ccc(Cl)c(Cl)c1)C2`, the IC50 in assay [1] was 115 nM; in assay [2], 140 nM.
For `O=C(CCC(=O)OC[C@@H]1C2CCC(C[C@@H]1c1ccc(Cl)c(Cl)c1)S2)OC[C@@H]1C2CCC(C[C@@H]1c1ccc(Cl)c(Cl)c1)O2` (stereo not given in full) the same measures were 2960 nM and 992 nM.
`COC(=O)[C@@H]1C2CCC(C[C@@H]1c1ccc(Cl)c(Cl)c1)N2C` (stereo not given in full) registered an IC50 in assay [2] of 2.5 nM. That is a single-digit nanomolar value.
